For data set [1], the target named is Hepatocyte growth factor receptor (Homo sapiens, UniProt P08581). Put plainly: Displacement of fluorescein labeled ATP probe from His/GST-tagged c-Met (unknown origin) incubated for 60 mins by HTRF assay. (In general: TR-FRET usually uses a lanthanide donor and a delayed reading to cut background.)
Data set [2] concerns the target T1, Receptor-interacting serine/threonine-protein kinase 3 (Homo sapiens, UniProt Q9Y572). Kind of data set: Displacement of fluorescein labeled ATP probe from full length His/GST-tagged RIPK3 (unknown origin) incubated for 60 mins by HTRF assay.
Target sequence in this assay (Q9Y572 whole entry): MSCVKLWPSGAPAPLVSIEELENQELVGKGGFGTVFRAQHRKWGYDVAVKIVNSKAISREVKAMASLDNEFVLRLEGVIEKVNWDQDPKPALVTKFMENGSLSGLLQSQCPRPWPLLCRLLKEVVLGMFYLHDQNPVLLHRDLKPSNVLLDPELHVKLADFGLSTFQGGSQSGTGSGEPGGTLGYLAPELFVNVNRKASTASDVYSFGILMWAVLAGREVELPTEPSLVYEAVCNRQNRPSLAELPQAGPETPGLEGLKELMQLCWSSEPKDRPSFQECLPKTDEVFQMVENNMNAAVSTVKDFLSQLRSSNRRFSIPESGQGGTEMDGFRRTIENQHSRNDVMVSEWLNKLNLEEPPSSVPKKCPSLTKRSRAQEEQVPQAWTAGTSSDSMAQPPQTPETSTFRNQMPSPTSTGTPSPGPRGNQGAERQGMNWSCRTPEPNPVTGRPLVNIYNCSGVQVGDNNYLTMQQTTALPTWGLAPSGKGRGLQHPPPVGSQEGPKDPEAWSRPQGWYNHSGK
The target in data set [3] is T2, Receptor-interacting serine/threonine-protein kinase 2 (Homo sapiens, UniProt O43353). Kind of data set: Displacement of fluorescein labeled ATP probe from His/GST-tagged RIPK2 (unknown origin) incubated for 60 mins by HTRF assay.
In data set [4] the target is T3, Receptor-interacting serine/threonine-protein kinase 1 (Homo sapiens, UniProt Q13546).
T3 sequence (Q13546 whole entry): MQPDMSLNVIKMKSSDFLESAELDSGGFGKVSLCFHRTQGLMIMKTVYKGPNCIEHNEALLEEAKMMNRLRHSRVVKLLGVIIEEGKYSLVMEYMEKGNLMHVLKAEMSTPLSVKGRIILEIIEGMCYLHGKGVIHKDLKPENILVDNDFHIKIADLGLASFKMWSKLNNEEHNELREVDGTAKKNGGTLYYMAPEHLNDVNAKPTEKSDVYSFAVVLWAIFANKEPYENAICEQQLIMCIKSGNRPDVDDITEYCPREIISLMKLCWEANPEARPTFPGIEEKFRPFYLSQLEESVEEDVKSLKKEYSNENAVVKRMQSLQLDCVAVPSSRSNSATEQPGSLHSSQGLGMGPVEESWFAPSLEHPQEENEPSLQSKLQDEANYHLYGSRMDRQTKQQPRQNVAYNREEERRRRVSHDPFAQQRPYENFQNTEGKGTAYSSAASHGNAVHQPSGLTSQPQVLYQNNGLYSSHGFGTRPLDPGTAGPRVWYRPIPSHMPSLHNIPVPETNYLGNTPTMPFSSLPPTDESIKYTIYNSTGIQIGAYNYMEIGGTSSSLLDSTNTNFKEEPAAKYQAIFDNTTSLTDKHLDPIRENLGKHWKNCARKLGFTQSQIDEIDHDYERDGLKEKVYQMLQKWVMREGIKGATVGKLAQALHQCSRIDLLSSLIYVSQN
Put plainly: Displacement of fluorescein labeled ATP probe from full length His/GST-tagged RIPK1 (unknown origin) incubated for 60 mins by HTRF assay.

The species named for data set [5] is Homo sapiens. Kind of data set: Selectivity index, ratio of IC50 for displacement of fluorescein labeled ATP probe from His/GST-tagged c-Met (unknown origin) incubated for 60 mins by HTRF assay to IC50 for displacement of fluorescein labeled ATP probe from full length His/GST-tagged RIPK3 (unknown origin) incubated for 60 mins by HTRF assay.
Data set [6] is described as follows: Selectivity index, ratio of IC50 for displacement of fluorescein labeled ATP probe from His/GST-tagged RIPK1 (unknown origin) incubated for 60 mins by HTRF assay to IC50 for displacement of fluorescein labeled ATP probe from His/GST-tagged c-Met (unknown origin) incubated for 60 mins by HTRF assay. The following applies: human, 1 h.
A short description of data set [7]: Selectivity index, ratio of IC50 for displacement of fluorescein labeled ATP probe from His/GST-tagged RIPK2 (unknown origin) incubated for 60 mins by HTRF assay to IC50 for displacement of fluorescein labeled ATP probe from His/GST-tagged c-Met (unknown origin) incubated for 60 mins by HTRF assay. The following applies: human, 1 h.
The target of data set [8] is T3, Receptor-interacting serine/threonine-protein kinase 1. Kind of data set: Displacement of fluorescein labeled ATP probe from His/GST-tagged RIPK1 (unknown origin) incubated for 60 mins by HTRF assay.
The species named for data set [9] is Homo sapiens. Kind of data set: Selectivity index, ratio of IC50 for displacement of fluorescein labeled ATP probe from His/GST-tagged RIPK1 (unknown origin) incubated for 60 mins by HTRF assay to IC50 for displacement of fluorescein labeled ATP probe from full length His/GST-tagged RIPK3 (unknown origin) incubated for 60 mins by HTRF assay.
The target of data set [10] is Mitogen-activated protein kinase 14 (Homo sapiens, UniProt Q16539). Put plainly: Binding affinity to p38alpha (unknown origin). Format: ADME.
Data set [11] addresses T1, Receptor-interacting serine/threonine-protein kinase 3. Put plainly: Displacement of fluorescein labeled probe from full length human GST-tagged RIPK3 expressed in Sf9 cells incubated for 60 mins by HTRF assay.
Target sequence in this assay (Q9Y572 whole entry): as the sequence (Q9Y572 whole entry) above
Data set [12] deals with T2, Receptor-interacting serine/threonine-protein kinase 2. Kind of data set: Displacement of fluorescein labeled probe from full length human GST-tagged RIPK2 expressed in Sf9 cells incubated for 60 mins by HTRF assay.
Data set [13] deals with T3, Receptor-interacting serine/threonine-protein kinase 1. Kind of data set: Displacement of fluorescein labeled probe from full length human GST-tagged RIPK1 expressed in Sf9 cells incubated for 60 mins by HTRF assay.
For data set [14], the target named is T1, Receptor-interacting serine/threonine-protein kinase 3. Put plainly: Time dependent inhibition of full length His/GST-tagged RIPK3 (unknown origin) measured every 5 mins for 60 mins in presence of fluorescein labeled probe by HTRF assay relative to control. An outline of the steps: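 Active full-length RIPK3 was preformed as a complex with the fluorescent probe and antibody. Inhibitor was then added as an 11-point concentration-response series, with HTRF read at 5 and 60 min. Time dependency was scored as the fold shift in IC50 between the two reads; ≥5-fold flagged possible slow binding.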
Target sequence in this assay (Q9Y572 whole entry, looked up): as the sequence (Q9Y572 whole entry) above

Data set [15] has the same target. Kind of data set: Time dependent inhibition of full length His/GST-tagged RIPK3 (unknown origin) measured every 5 mins for 60 mins in presence of fluorescein labeled probe by HTRF assay relative to control. The following applies: 1 h.
Target sequence in this assay (Q9Y572 whole entry, looked up): as the sequence (Q9Y572 whole entry) above
The target is the same in data set [16]. Described as above. The following applies: 1 h. The source holds these as a separate data set.
Target sequence in this assay (Q9Y572 whole entry, looked up): as the sequence (Q9Y572 whole entry) above

The structures appear in SMILES notation.

T2 sequence (O43353 whole entry): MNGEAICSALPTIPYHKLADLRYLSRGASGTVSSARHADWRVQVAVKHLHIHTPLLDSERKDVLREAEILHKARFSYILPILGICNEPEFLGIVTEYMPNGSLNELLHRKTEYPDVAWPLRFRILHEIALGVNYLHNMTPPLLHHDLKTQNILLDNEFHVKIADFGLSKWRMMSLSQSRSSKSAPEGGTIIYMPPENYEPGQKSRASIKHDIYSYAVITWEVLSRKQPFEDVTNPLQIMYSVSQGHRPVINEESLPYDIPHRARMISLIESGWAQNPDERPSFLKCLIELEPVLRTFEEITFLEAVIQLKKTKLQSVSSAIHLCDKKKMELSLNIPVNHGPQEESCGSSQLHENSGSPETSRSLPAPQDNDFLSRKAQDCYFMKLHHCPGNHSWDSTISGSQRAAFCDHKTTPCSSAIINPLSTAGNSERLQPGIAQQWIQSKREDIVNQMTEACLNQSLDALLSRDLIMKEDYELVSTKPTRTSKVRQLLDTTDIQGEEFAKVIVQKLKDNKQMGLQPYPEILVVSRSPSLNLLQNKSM
Chain of Hepatocyte growth factor receptor (P08581 whole entry): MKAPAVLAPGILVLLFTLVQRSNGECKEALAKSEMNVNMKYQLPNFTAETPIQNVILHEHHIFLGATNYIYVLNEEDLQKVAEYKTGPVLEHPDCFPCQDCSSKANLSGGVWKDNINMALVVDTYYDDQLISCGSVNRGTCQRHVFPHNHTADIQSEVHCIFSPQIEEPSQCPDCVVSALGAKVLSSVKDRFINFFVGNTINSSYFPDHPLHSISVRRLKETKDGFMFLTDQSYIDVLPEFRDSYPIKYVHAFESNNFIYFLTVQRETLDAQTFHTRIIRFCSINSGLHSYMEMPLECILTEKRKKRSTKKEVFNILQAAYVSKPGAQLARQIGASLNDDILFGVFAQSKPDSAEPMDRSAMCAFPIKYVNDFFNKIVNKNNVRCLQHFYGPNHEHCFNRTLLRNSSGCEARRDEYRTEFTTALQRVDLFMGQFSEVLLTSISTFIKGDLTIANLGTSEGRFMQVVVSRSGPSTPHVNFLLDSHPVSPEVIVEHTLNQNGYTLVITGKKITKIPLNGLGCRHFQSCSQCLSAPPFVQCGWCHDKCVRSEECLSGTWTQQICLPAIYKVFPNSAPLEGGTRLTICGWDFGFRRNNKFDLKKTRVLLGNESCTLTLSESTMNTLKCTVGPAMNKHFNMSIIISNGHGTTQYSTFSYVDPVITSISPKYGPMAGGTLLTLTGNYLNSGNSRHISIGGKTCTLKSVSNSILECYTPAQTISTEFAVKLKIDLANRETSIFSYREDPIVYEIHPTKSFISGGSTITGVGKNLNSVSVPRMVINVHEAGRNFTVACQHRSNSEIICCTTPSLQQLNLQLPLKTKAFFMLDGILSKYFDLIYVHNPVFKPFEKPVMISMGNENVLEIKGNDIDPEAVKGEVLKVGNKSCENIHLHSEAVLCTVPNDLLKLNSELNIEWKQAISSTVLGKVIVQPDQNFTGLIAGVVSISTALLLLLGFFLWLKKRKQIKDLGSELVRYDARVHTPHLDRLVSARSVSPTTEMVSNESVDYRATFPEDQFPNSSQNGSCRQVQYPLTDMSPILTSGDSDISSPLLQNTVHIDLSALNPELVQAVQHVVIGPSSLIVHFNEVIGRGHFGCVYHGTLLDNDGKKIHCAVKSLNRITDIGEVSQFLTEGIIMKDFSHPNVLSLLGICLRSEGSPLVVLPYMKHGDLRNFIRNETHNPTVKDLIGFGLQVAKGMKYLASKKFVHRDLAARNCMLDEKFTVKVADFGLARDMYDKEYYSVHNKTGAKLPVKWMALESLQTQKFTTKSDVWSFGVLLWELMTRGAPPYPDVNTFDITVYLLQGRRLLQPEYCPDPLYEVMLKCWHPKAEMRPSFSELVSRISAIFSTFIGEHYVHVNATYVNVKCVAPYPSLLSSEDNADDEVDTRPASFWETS
Chain of Mitogen-activated protein kinase 14 (Q16539 whole entry): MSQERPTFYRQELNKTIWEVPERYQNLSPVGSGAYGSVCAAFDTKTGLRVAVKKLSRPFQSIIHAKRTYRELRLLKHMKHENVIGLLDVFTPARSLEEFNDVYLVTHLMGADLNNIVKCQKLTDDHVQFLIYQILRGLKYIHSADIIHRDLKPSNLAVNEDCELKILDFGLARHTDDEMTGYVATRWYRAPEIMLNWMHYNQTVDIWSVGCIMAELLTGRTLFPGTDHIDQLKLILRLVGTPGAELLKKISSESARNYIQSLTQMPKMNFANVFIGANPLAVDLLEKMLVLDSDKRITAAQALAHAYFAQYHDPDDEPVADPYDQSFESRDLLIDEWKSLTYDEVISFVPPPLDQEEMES

For the molecule `Cc1c(NC(=O)c2cccn(-c3ccc(F)cc3)c2=O)ccc(Oc2ccncc2)c1C`, the IC50 (commonly the concentration that gives 50% inhibition) was > 1.5 µM in data set [1], 0.18 µM in data set [2], > 15 µM in [3] and > 15 µM in [4]. Besides, the Ratio IC50 (in the data set filed under Homo sapiens [5]; in data set [6]; in [7]) was > 10 each time.

Regarding `Cc1c(NC(=O)c2cccn(-c3ccc(F)cc3)c2=O)ccc(Oc2ccnc(NC(=O)C3CC3)c2)c1C`, the IC50 in data set [1] was 1.1 µM; in data set [2] it was 0.091 µM; in data set [3], > 10 µM; in [8], 5.5 µM. The Ratio IC50 in the data set listed under Homo sapiens [5] was determined as 100.

With `Cc1cc(NC(=O)c2cccn(-c3ccc(F)cc3)c2=O)cc(C)c1Oc1ccncc1`, the IC50 was 0.5 µM in data set [1], 0.32 µM in data set [2], 13 µM in data set [3] and > 15 µM in data set [8].

Turning to `O=C(Nc1ccc(Oc2ccncc2)c(F)c1)c1cccn(-c2ccc(F)cc2)c1=O`, the IC50 is 0.018 µM in [1], 0.4 µM in [2], > 15 µM in [3] and > 15 µM in data set [8].

In the case of `O=C(Nc1ccc(Oc2ccnc(NC(=O)C3CC3)c2)c(F)c1)c1cccn(-c2ccc(F)cc2)c1=O`, the IC50 in data set [1] was 0.0025 µM; in data set [2], 0.0029 µM; in data set [3], 1.8 µM; in data set [8] it was 0.18 µM. Moreover, in the data set filed under Homo sapiens [9], the Ratio IC50 came to 38.

For `O=C(Nc1ccc(Oc2ccncc2)c2ccccc12)c1cccn(-c2ccc(F)cc2)c1=O`, the IC50 in data set [1] was 12 µM; in data set [2], 0.05 µM; in data set [3] it was > 15 µM; in data set [8] it was > 15 µM. Moreover, the outcome in data set [10] was Active.

As for `O=C(Nc1ccc(Oc2ccnc3[nH]ccc23)c(F)c1)c1cccn(-c2ccc(F)cc2)c1=O`, the IC50 in data set [2] is 0.18 µM; in data set [3], > 15 µM; in data set [8], 1.5 µM.

For the molecule `Nc1ccc(C#Cc2c(Oc3ccc(NC(=O)c4cccn(-c5ccc(F)cc5)c4=O)cc3F)ccnc2N)nc1`, the IC50 in [11] came out at 0.0003 µM; in data set [12], 2.4 µM; in data set [13], 0.31 µM. Besides, the fold change (FC) in [14], in [15] and in data set [16] was 6 each time.

Take `Cc1cc(NC(=O)c2cccn(-c3ccc(F)cc3)c2=O)ccc1Oc1ccnc(NC(=O)C2CC2)c1`: the half-maximal inhibitory concentration (IC50) in data set [1] came out at 0.0063 µM; in data set [2], 0.008 µM; in data set [3], 0.68 µM; in [8], 0.2 µM.

Take `Cc1ccc(COC(=O)Nc2cc(-c3cc4c([nH]3)CCNC4=O)ccn2)cc1`: the results for the IC50 in data set [11], in [12] and in [13] were 0.27 µM, 0.05 µM and 17 µM, respectively. For the same molecule, in data set [15], the “fold change (FC)” value was found to be 2.

In the case of `Cc1cc(NC(=O)c2cccn(-c3ccc(F)cc3)c2=O)cc(C)c1Oc1ccnc(NC(=O)C2CC2)c1`, the IC50 in [1] amounted to 0.3 µM; in [2] it was 0.088 µM; in data set [3], 3.1 µM; in data set [8], 11 µM.

For `O=C(Nc1ccc(Oc2ccncc2)c(F)c1)c1cccc(-c2ccc(F)cc2)c1`, the IC50 in data set [1] was 4.5 µM; in data set [2] it was > 15 µM; in [3] it was > 15 µM; in data set [8] it was > 15 µM.

`CC#Cc1c(Oc2ccc(NC(=O)c3cccn(-c4ccc(F)cc4)c3=O)cc2F)ccnc1N`: the IC50 in data set [2] is 0.016 µM; in data set [3], 3 µM; in [4] it was 0.6 µM.

For the origin of these results see ChEMBL document CHEMBL4342476, “Identification of RIPK3 Type II Inhibitors Using High-Throughput Mechanistic Studies in Hit Triage” (ACS Med Chem Lett, 2020).
